Values without a mark were called inactive.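 The calls were made as follows: active = maximum inhibition above 30% at any tested concentration, with a dose response curve fitted; inactive = no inhibition at any dose or no dose response curve.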
Assay: thallium flux inhibition in parental HEK293 cells, SAR follow-up, counter-screen for KCNK9 inhibitor project, cell-based, FluxOR thallium flux, concentration-response, set 2 (AID 540324)
Settings: FluxOR fluorescence ratio; series mostly up to 30 µM; flux ratio, lower = inhibition: at the top concentration
How it was run: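 Also added: K+/Tl+ sulfate stimulus, 5x stock; system: parental HEK293 cells; times: dye loading 90 min at room temperature in dark, compound exposure 20 min; replicates: at least duplicate; doses: 10 concentrations; technique: FluxOR thallium-flux fluorescence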

Going from Cc1ccc(-c2n[nH]c(=S)n2C(C)C2CC3CCC2C3)cc1 (stereo not given) to CC(C1CC2CCC1C2)n1c(-c2ccccc2)n[nH]c1=S (stereo not given), the “flux ratio, lower = inhibition” value falls from 0.453 to 0.379.

Compared with Cc1cccc(C(=O)Nc2cccc(NC(=O)c3ccccc3OCC(C)C)c2)c1, Cc1cccc(C(=O)Nc2cccc(NC(=O)c3ccccc3C(C)C)c2)c1 is higher in “flux ratio, lower = inhibition” value: 0.117 for the first, 0.155 for the second.

First: Cc1cccc(C(=O)Nc2cccc(NC(=O)c3ccc(C(F)(F)F)cc3)c2)c1
Second: Cc1cccc(C(=O)Nc2cccc(NC(=O)c3ccc(C(C)(C)C)cc3)c2)c1
The “flux ratio, lower = inhibition” value of the first is higher: 0.196 for the first, 0.188 for the second.

First: CC(C1CC2CCC1C2)n1c(-c2ccccc2Cl)n[nH]c1=S (stereo not given)
Second: CC(c1ccccc1)n1c(-c2ccco2)n[nH]c1=S (stereo not given)
The “flux ratio, lower = inhibition” value of the first is lower: 0.205 for the first, 0.248 for the second.

Going from CCOc1ccccc1NC(=O)c1cccc(NC(=O)c2ccc(C)cc2)c1 to CCOc1ccccc1NC(=O)c1cccc(NC(=O)c2ccc(Cl)cc2)c1, the “flux ratio, lower = inhibition” value rises from 0.163 to 0.2.

Going from O=C(Nc1cccc(NC(=O)c2cccc(Cl)c2)c1)c1ccccc1 to Cc1cccc(C(=O)Nc2cccc(NC(=O)c3ccccc3)c2)c1, the “flux ratio, lower = inhibition” value falls from 0.193 to 0.164.

Compared with COc1ccccc1C(=O)Nc1cccc(NC(=O)c2ccccc2C(C)C)c1, COc1ccccc1C(=O)Nc1cccc(NC(=O)c2ccccc2C)c1 is lower in “flux ratio, lower = inhibition” value: 0.159 for the first, 0.148 for the second.

First: O=C(Nc1ccccc1Cl)c1cccc(NC(=O)C2CCCC2)c1
Second: O=C(Nc1cccc(NC(=O)C2CCCCC2)c1)c1ccccc1
The “flux ratio, lower = inhibition” value of the first is lower: 0.14 for the first, 0.154 for the second.

First: CCOc1ccccc1NC(=O)c1cccc(NC(=O)c2ccccc2Cl)c1
Second: CCOc1ccccc1NC(=O)c1cccc(NC(=O)c2ccccc2C(F)(F)F)c1
The “flux ratio, lower = inhibition” value of the first is lower: 0.121 for the first, 0.17 for the second.

First: CCOc1ccccc1C(=O)Nc1cccc(NC(=O)c2ccccc2OC)c1
Second: Cc1ccccc1C(=O)Nc1cccc(NC(=O)c2ccccc2)c1
The “flux ratio, lower = inhibition” value of the first is higher: 0.189 for the first, 0.152 for the second.

Compared with O=C(Nc1cccc(NC(=O)c2cccs2)c1)c1ccccc1, O=C(Nc1cccc(NC(=O)c2cccnc2)c1)c1ccccc1 is higher in “flux ratio, lower = inhibition” value: 0.153 for the first, 0.207 for the second.

First: COc1cccc(OC)c1C(=O)Nc1cccc(NC(=O)c2cccc(C)c2)c1
Second: Cc1cccc(C(=O)Nc2cccc(NC(=O)c3cccc(C)c3)c2)c1
The “flux ratio, lower = inhibition” value of the first is higher: 0.166 for the first, 0.152 for the second.

First: O=C(Nc1cccc(NC(=O)c2cccc(C(F)(F)F)c2)c1)c1ccccc1
Second: COc1cccc(C(=O)Nc2cccc(NC(=O)c3ccccc3)c2)c1
The “flux ratio, lower = inhibition” value of the first is higher: 0.193 for the first, 0.175 for the second.

Compared with CCOc1ccccc1NC(=O)c1cccc(NC(=O)CC2CCCC2)c1, CCOc1ccccc1NC(=O)c1cccc(NC(=O)CC2CCCCC2)c1 is higher in “flux ratio, lower = inhibition” value: 0.132 for the first, 0.151 for the second.

Compared with Cc1cccc(C(=O)Nc2cccc(NC(=O)C3CCCCC3)c2)c1, Cc1cccc(C(=O)Nc2cccc(NC(=O)c3ccccc3Cl)c2)c1 is lower in “flux ratio, lower = inhibition” value: 0.17 for the first, 0.163 for the second.

Going from Cc1cccc(S(=O)(=O)Nc2cccc(NC(=O)c3ccccc3)c2)c1 to O=C(Nc1cccc(NC(=O)c2ccccc2Cl)c1)c1ccccc1, the “flux ratio, lower = inhibition” value rises from 0.165 to 0.17.

Compared with CN(C)c1ccc(C(=O)Nc2cccc(NC(=O)c3ccccc3)c2)cc1, COc1ccccc1NC(=O)c1cccc(NC(=O)c2ccccc2C(F)(F)F)c1 is lower in “flux ratio, lower = inhibition” value: 0.199 for the first, 0.175 for the second.

With CCOc1ccccc1NC(=O)c1cccc(NC(=O)C2CC2)c1 the “flux ratio, lower = inhibition” value was 0.168.
